ChEMBL document CHEMBL1154474, “Pharmacophore based discovery of potential antimalarial agent targeting haem detoxification pathway” (Eur J Med Chem, 2008)
“And” between values parts separate entries of the source, which are not always exact repeats. Identical values can stand only once. Counter-ions that a name gives are not always drawn.

Test system: Plasmodium falciparum
Assay: Antimalarial activity against chloroquine-resistant Plasmodium falciparum K1 after 48 hrs by [G-3H]hypoxanthine uptake
Type: functional, organism-based
Conditions: K1, 48 h

Q: For `C=C[C@@H]1CN2CC[C@@H]1C[C@@H]2[C@@H](O)c1ccnc2ccccc12`, which IC50 is on record?
A: The IC50 was 90.6 nM.

Q: With `C=CC1CN2CCC1C[C@@H]2[C@@H](O)c1ccnc2ccc(OC)cc12` (single isomer, unassigned) [QUINIDINE] as the compound, how does the IC50 read?
A: Its IC50 is 51 nM.

Q: For `CC(C)(C)NCc1cc(Cc2ccnc3cc(Cl)ccc23)ccc1O`, which IC50 is on record?
A: The IC50 was 9.1 nM.

Q: For `CCN(CC)CCCC(C)Nc1c2ccc(Cl)cc2nc2ccc(OC)cc12` (centres undefined) [QUINACRINE], which IC50 is on record?
A: Its IC50 is 43 nM.

Q: Which IC50 does the source give for `CCN(CC)Cc1cc(Cc2ccnc3cc(Cl)ccc23)ccc1O` here?
A: Its IC50 is 18 nM.

Q: Which IC50 does the source give for `CC(CCCN1CCCC1)Nc1ccnc2cc(Cl)ccc12` (centres undefined) [Chloroquine-pyrolidinyl] here?
A: Its IC50 is 89.6 nM.

Q: Which IC50 does the source give for `CC(CCCN)Nc1ccnc2cc(Cl)ccc12` (centres undefined) [BIDESETHYL CHLOROQUINE] here?
A: Its IC50 is 1340 nM.

Q: With `CCNCc1cc(Cc2ccnc3cc(Cl)ccc23)ccc1O` as the compound, how does the IC50 read?
A: Its IC50 is 38.8 nM.

Q: With `Oc1c(CN2CCCC2)cc(Nc2c3ccccc3nc3cc(Cl)ccc23)cc1CN1CCCC1` as the compound, how does the IC50 read?
A: Its IC50 is 9.1 nM.

Q: Which IC50 does the source give for `CCN(CC)Cc1cc(Nc2ccnc3cc(Cl)ccc23)cc(-c2ccc(Cl)cc2)c1` [DEHYDROXY TEBAQUINE] here?
A: The IC50 was 69.3 nM.

Q: With `CCN(CC)Cc1cc(Nc2ccncc2)ccc1O` as the compound, how does the IC50 read?
A: Its IC50 is 1300 nM.

Q: With `Oc1ccc(Nc2ccnc3cc(Cl)ccc23)cc1` as the compound, how does the IC50 read?
A: Its IC50 is 2300 nM.

Q: For `NCc1cc(Cc2ccnc3cc(Cl)ccc23)ccc1O`, which IC50 is on record?
A: Its IC50 is 166 nM.

Q: Which IC50 does the source give for `CC(C)(C)NCc1cc(Nc2ccnc3cc(Cl)ccc23)cc(-c2ccc(Cl)cc2)c1O` [TEBUQUINE] here?
A: Its IC50 is 13 nM.

Q: For `CC(c1cc(C(F)(F)F)nc2c(C(F)(F)F)cccc12)C1CCCCN1` (centres undefined), which IC50 is on record?
A: Its IC50 is 9.4 nM.

Q: Which IC50 does the source give for `C=C[C@@H]1CN2CC[C@@H]1C[C@H]2[C@H](O)c1ccnc2ccccc12` here?
A: The IC50 was 56.2 nM.

Q: Which IC50 does the source give for `CCN(CC)CCCC(C)NC1=CC=NCC1` (centres undefined) here?
A: The IC50 was 15100 nM.

Q: Which IC50 does the source give for `CCCCN(CCCC)CCC(C)c1cc2c(Cl)cc(Cl)cc2c2cc(C(F)(F)F)ccc12` (centres undefined) here?
A: The IC50 was 2.8 nM.

Q: Which IC50 does the source give for `CCN(CC)Cc1cc(Nc2ccnc3cc(Cl)ccc23)cc(-c2ccc(Cl)cc2)c1F` here?
A: Its IC50 is 69 nM.

Q: Which IC50 does the source give for `C=CC1CN2CCC1C[C@H]2[C@H](O)c1ccnc2ccc(OC)cc12` (single isomer, unassigned) [QUININE] here?
A: Its IC50 is 81 nM.

Q: With `Oc1ccc(Cc2ccnc3cc(Cl)ccc23)cc1CN1CCCC1` as the compound, how does the IC50 read?
A: Its IC50 is 11.5 nM.

Test system: Plasmodium falciparum
Assay: Antimalarial activity against chloroquine and pyrimethamine-resistant Plasmodium falciparum K1 after 24 hrs by [3H]hypoxanthine uptake
Type: functional, organism-based
Conditions: not given

Q: For `CN(C)c1ccc(Nc2c3ccccc3nc3cc(N)ccc23)cc1`, which IC50 is on record?
A: Its IC50 is 800 nM and 350 nM.

Same assay, conditions: Plasmodium falciparum, K1

Q: For `CN(C)c1ccc(Nc2c3ccccc3nc3cc(Cl)ccc23)cc1`, which IC50 is on record?
A: Its IC50 is 1100 nM.

Q: For `CNc1ccc(Nc2c3ccccc3nc3cc(Cl)ccc23)cc1`, which IC50 is on record?
A: The IC50 was 1200 nM.

Q: Which IC50 does the source give for `CS(=O)(=O)Nc1ccc(Nc2c3ccccc3nc3cc(Cl)ccc23)cc1` here?
A: Its IC50 is 1000 nM.

Q: With `CS(=O)(=O)Nc1ccc(Nc2c3ccc(Cl)cc3nc3cc(Cl)ccc23)cc1` as the compound, how does the IC50 read?
A: The IC50 was 350 nM.

Q: For `NS(=O)(=O)c1ccc(Nc2c3ccc(Cl)cc3nc3cc(Cl)ccc23)cc1`, which IC50 is on record?
A: The IC50 was 620 nM.

Test system: Plasmodium falciparum
Assay: Antimalarial activity against chloroquine-resistant Plasmodium falciparum K1 after 72 hrs
Type: functional, organism-based
Conditions: K1, 72 h

Q: Which IC50 does the source give for `O=C1CC(c2ccc(Cl)cc2Cl)CC2Sc3ccc(Cl)cc3C(=O)C12` (centres undefined) here?
A: Its IC50 is 16 nM.

Q: Which IC50 does the source give for `CN(C)CCC/N=C1\CC(c2ccc(Cl)cc2Cl)CC2Nc3ccc(Cl)cc3C(=O)C12` (centres undefined) here?
A: The IC50 was 9.5 nM.

Q: Which IC50 does the source give for `O=C1CC(c2ccc(C(F)(F)F)cc2)CC2C1C(=O)c1cc(Cl)ccc1N2O` (centres undefined) here?
A: Its IC50 is 400 nM.

Test system: Plasmodium falciparum
Assay: Antimalarial activity against chloroquine-resistant Plasmodium falciparum K1 by [3H]hypoxanthine uptake
Type: functional, organism-based
Conditions: not given

Q: For `N=C(N)c1ccc(/C=C/c2ccc(C(=N)N)cc2)cc1` [STILBAMIDINE], which IC50 is on record?
A: The IC50 was 27 nM.

Q: With `N=C(N)c1ccc(OCCCOc2ccc(C(=N)N)cc2)cc1` [PROPAMIDINE] as the compound, how does the IC50 read?
A: Its IC50 is 5.6 nM.

Q: For `N=C(N)c1ccc(/N=N/Nc2ccc(C(=N)N)cc2)cc1` [DIMINAZENE], which IC50 is on record?
A: The IC50 was 190 nM.

Test system: Plasmodium falciparum
Assay: Antimalarial activity against chloroquine-resistant Plasmodium falciparum K1
Type: functional, organism-based
Conditions: not given

Q: With `C[n+]1c2ccc(Br)cc2cc2[nH]c3ccc([N+](=O)[O-])cc3c21` as the compound, how does the IC50 read?
A: Its IC50 is 100000 nM.

Q: Which IC50 does the source give for `CN(CCCNc1nc2ccc(Cl)cc2n2cccc12)CCCNc1nc2ccc(Cl)cc2n2cccc12` here?
A: The IC50 was 280 nM.

Q: Which IC50 does the source give for `CN(C)CCCC(=O)Nc1ccc2c(c1)Sc1ccc(Cl)cc1N2C` here?
A: Its IC50 is 7000 nM.

Q: With `C[n+]1c2ccc(Cl)cc2cc2[nH]c3cc(Cl)ccc3c21` as the compound, how does the IC50 read?
A: Its IC50 is 45 nM.

Q: For `C[n+]1c2ccccc2cc2[nH]c3c([N+](=O)[O-])cccc3c21`, which IC50 is on record?
A: Its IC50 is 6300 nM.

Q: For `CCN(CC)CCCC(C)Nc1cc(CCCCCCCCCCc2cc(NC(C)CCCN(CC)CC)c3ccccc3n2)nc2ccccc12` (centres undefined), which IC50 is on record?
A: Its IC50 is 17 nM.

Q: Which IC50 does the source give for `CN(C)CCCN1c2ccc(NCc3cnc[nH]3)cc2Sc2ccc(Cl)cc21` here?
A: Its IC50 is 1800 nM.

Q: Which IC50 does the source give for `CN(C)CCCN(C)CCCN1c2ccccc2Sc2ccccc21` here?
A: The IC50 was 1000 nM.

Q: For `CCN(CC)CCCC(C)Nc1cc(CCCCCCCCCCCCc2cc(NC(C)CCCN(CC)CC)c3ccccc3n2)nc2ccccc12` (centres undefined), which IC50 is on record?
A: Its IC50 is 16 nM.

Q: For `CN(C)CCCN(CCCN(C)C)CCCN1c2ccccc2Sc2ccc(Cl)cc21`, which IC50 is on record?
A: The IC50 was 420 nM.

Q: For `C[n+]1c2ccccc2cc2[n-]c3ccccc3c21` [CRYPTOLEPINE HYDROCHLORIDE], which IC50 is on record?
A: Its IC50 is 100000 nM.

Q: With `C[n+]1c2ccc(Cl)c(Cl)c2cc2[nH]c3ccccc3c21` as the compound, how does the IC50 read?
A: The IC50 was 440 nM.

Q: With `CN(C)CCCC(=O)Nc1ccc2c(c1)Sc1ccc(Cl)cc1N2CCCN(C)C` as the compound, how does the IC50 read?
A: Its IC50 is 2000 nM.

Q: For `C[n+]1c2ccccc2cc2[nH]c3cc([N+](=O)[O-])cc([N+](=O)[O-])c3c21`, which IC50 is on record?
A: The IC50 was 650 nM.

Q: For `C[n+]1c2ccccc2c(C(=O)O)c2[nH]c3ccc(Br)cc3c21`, which IC50 is on record?
A: The IC50 was 260 nM.

Test system: not listed separately
Assay: Ionisation constant for the compound
Type: physicochemical
Conditions: not given
In short: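 Spectrophotometric pKa determination on a UV spectrometer, with measurements in buffers from pH 5.8 to 11.2 and in 0.1 M NaOH and 0.1 M HCl. The pH 5.8–8.0 buffers were made from 0.1 M KH2PO4/K2HPO4, and the pH 8.4–11.2 buffers from 0.1 M glycine with 0.1 M NaOH. Two constants (pKa1, pKa2) were reported.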

Q: Which pKa does the source give for `CCOc1ccc(/C=C/C(=N\NC(=O)c2cccnc2)c2ccc(O)cc2)cc1OC` here?
A: The pKa was 6.87.
